The source of these data is article PMC12376879 (RSC Advances, 2025).

The test addresses human serum albumin (HSA) (Homo sapiens, UniProt P02768). Nature of the test: Isothermal titration calorimetry with HSA. The format is binding. Put shortly:
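HSA (60 μM) in the sample cell, titrated with test compound from the syringe. All solutions were in 5% DMSO in 20 mM phosphate buffer, pH 7.4, with the same solution in the reference cell. Concentrations were set by A280. The run was 19 injections (0.4 μl, then 18 × 2 μl) at 150 s intervals, stirring at 750 rpm. Ligand-into-buffer dilution heats were subtracted. Ka, n, ΔH and ΔS were fitted; ΔG was calculated from them.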

Molecules are shown by their SMILES.

human serum albumin (HSA), sequence (P02768 25-609): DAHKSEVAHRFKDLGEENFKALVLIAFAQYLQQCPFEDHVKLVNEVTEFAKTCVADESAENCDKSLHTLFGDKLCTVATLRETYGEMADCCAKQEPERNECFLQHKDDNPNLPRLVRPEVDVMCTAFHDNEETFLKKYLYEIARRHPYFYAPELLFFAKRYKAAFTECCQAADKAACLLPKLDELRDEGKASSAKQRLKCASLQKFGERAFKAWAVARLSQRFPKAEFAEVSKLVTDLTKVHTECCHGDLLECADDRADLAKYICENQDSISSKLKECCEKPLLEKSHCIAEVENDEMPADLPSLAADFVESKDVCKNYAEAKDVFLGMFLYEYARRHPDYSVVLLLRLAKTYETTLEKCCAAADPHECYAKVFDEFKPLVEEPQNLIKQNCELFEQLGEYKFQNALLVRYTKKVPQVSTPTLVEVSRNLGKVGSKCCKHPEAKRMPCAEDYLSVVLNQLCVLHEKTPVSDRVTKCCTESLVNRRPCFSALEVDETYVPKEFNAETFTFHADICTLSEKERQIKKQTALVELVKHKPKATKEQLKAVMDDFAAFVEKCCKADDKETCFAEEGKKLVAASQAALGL

Turning to `Cc1ccnc2c1NC(=O)c1cccnc1N2C1CC1` [nevirapine], where the note is “298 K, HSA”, the “Enthalpy (ΔHm), ITC” value is -2.53 kcal/mol; the “Gibbs free energy (ΔGm), ITC” value is -6.84 kcal/mol; the “Stoichiometry (n), ITC” value came out at 0.9. The “Entropy (ΔS) of binding to HSA” value (calculated from ITC results) was “+60.4 J K^−1 mol^−1”.
